As a reminder, the Kd is the free concentration of one partner at which half of the binding sites on the other are occupied at equilibrium, for simple one-to-one binding. As a reminder, the ΔTm is the shift of the melting midpoint relative to a reference.

The values below come from ChEMBL document CHEMBL4373727, “Thienopyrimidinone Derivatives That Inhibit Bacterial tRNA (Guanine37-N1)-Methyltransferase (TrmD) by Restructuring the Active Site with a Tyrosine-Flipping Mechanism” (J Med Chem, 2019).

Assay [1] concerns the target T1, tRNA (guanine-N(1)-)-methyltransferase (Pseudomonas aeruginosa (strain ATCC 15692 / DSM 22644 / CIP 104116 / JCM14847 / LMG 12228 / 1C / PRS 101 / PAO1), UniProt Q9HXQ1).
T1 sequence (Q9HXQ1 whole entry): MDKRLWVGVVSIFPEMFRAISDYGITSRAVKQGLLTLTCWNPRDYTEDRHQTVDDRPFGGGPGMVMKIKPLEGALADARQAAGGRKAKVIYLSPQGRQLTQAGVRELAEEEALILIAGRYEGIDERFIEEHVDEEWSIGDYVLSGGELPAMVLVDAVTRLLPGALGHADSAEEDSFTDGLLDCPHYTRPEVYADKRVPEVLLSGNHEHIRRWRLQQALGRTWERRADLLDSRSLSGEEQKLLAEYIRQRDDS
The assay can be described thus: Binding affinity to Pseudomonas aeruginosa tRNA (guanine(37)-N1)-methyltransferase (Leu5 to Asp25 residues) expressed in Escherichia coli BL21 (DE3) Rosetta T1R cells by surface plasmon resonance assay. The method in brief: (§1)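 SPR at 25 °C. His-tagged TrmD (50 μg/mL) captured on an anti-His antibody surface (about 2200 RU), with a blank reference cell. Buffer: 50 mM Tris-HCl pH 8, 150 mM NaCl, 1 mM MgCl2, 1 mM DTT, 0.05% Tween-20. Analyte in 2-fold dilutions, injected lowest to highest at 30 μL/min, 30 s contact, 240 s dissociation. KD from steady-state affinity fit.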

Assay [2] deals with T2, tRNA (guanine-N(1)-)-methyltransferase (Mycobacterium tuberculosis (strain ATCC 25618 / H37Rv), UniProt P9WFY7).
T2 sequence (P9WFY7 whole entry): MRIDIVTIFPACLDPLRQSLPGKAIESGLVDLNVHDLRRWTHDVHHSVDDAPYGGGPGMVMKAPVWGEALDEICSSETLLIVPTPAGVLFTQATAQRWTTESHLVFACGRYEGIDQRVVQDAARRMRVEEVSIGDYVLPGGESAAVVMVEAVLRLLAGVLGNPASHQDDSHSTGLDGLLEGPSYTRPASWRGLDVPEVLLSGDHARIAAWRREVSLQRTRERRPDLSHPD
Briefly: Binding affinity to full length Mycobacterium tuberculosis tRNA (guanine(37)-N1)-methyltransferase expressed in Escherichia coli BL21 (DE3) by surface plasmon resonance assay. The method in brief:
as §1

The target in assay [3] is T3, tRNA (guanine-N(1)-)-methyltransferase (Staphylococcus aureus (strain NCTC 8325 / PS 47), UniProt Q2FZ43).
T3 sequence (Q2FZ43 whole entry): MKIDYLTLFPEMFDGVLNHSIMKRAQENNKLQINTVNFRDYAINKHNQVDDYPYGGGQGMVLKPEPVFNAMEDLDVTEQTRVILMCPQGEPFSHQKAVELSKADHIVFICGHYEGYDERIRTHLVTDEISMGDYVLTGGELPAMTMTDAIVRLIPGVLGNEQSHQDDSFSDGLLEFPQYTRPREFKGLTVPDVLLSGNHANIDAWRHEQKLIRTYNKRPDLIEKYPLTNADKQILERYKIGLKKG
Briefly: Binding affinity to full length Staphylococcus aureus tRNA (guanine(37)-N1)-methyltransferase expressed in Escherichia coli BL21 (DE3) by surface plasmon resonance assay. The method, boiled down:
as §1
In general terms: SPR reads the build-up and loss of mass on a sensor chip optically.

The target of assay [4] is T4, tRNA (guanine-N(1)-)-methyltransferase (Pseudomonas aeruginosa (strain ATCC 15692 / DSM 22644 / CIP 104116 / JCM14847 / LMG 12228 / 1C / PRS 101 / PAO1)) (UniProt Q9HXQ1).
T4 sequence (whole entry): T1 sequence (Q9HXQ1 whole entry)
The assay can be described thus: Binding affinity to Pseudomonas aeruginosa tRNA (guanine(37)-N1)-methyltransferase (Leu5 to Asp25 residues) expressed in Escherichia coli BL21 (DE3) Rosetta T1R cells assessed as association rate constant by surface plasmon resonance assay. The method in brief: as §1

Assay [5] deals with T5, tRNA (guanine-N(1)-)-methyltransferase (Mycobacterium tuberculosis (strain ATCC 25618 / H37Rv)) (UniProt P9WFY7).
T5 sequence (whole entry): T2 sequence (P9WFY7 whole entry)
Briefly: Binding affinity to full length Mycobacterium tuberculosis tRNA (guanine(37)-N1)-methyltransferase expressed in Escherichia coli BL21 (DE3) assessed as association rate constant by surface plasmon resonance assay. The method, boiled down:
as §1

The target of assay [6] is T6, tRNA (guanine-N(1)-)-methyltransferase (Staphylococcus aureus (strain NCTC 8325 / PS 47)) (UniProt Q2FZ43).
T6 sequence (whole entry): T3 sequence (Q2FZ43 whole entry)
The assay can be described thus: Binding affinity to full length Staphylococcus aureus tRNA (guanine(37)-N1)-methyltransferase expressed in Escherichia coli BL21 (DE3) assessed as association rate constant by surface plasmon resonance assay. The method in brief:
as §1

Assay [7] concerns the target T4, tRNA (guanine-N(1)-)-methyltransferase (Pseudomonas aeruginosa (strain ATCC 15692 / DSM 22644 / CIP 104116 / JCM14847 / LMG 12228 / 1C / PRS 101 / PAO1)). Briefly: Binding affinity to Pseudomonas aeruginosa tRNA (guanine(37)-N1)-methyltransferase (Leu5 to Asp25 residues) expressed in Escherichia coli BL21 (DE3) Rosetta T1R cells assessed as dissociation rate constant by surface plasmon resonance assay. The method in brief: as §1

Assay [8] deals with T5, tRNA (guanine-N(1)-)-methyltransferase (Mycobacterium tuberculosis (strain ATCC 25618 / H37Rv)). The assay can be described thus: Binding affinity to full length Mycobacterium tuberculosis tRNA (guanine(37)-N1)-methyltransferase expressed in Escherichia coli BL21 (DE3) assessed as dissociation rate constant by surface plasmon resonance assay. The method, boiled down:
as §1

The target in assay [9] is T6, tRNA (guanine-N(1)-)-methyltransferase (Staphylococcus aureus (strain NCTC 8325 / PS 47)). Briefly: Binding affinity to full length Staphylococcus aureus tRNA (guanine(37)-N1)-methyltransferase expressed in Escherichia coli BL21 (DE3) assessed as dissociation rate constant by surface plasmon resonance assay. The method in brief: as §1
Assay [10] deals with T4, tRNA (guanine-N(1)-)-methyltransferase (Pseudomonas aeruginosa (strain ATCC 15692 / DSM 22644 / CIP 104116 / JCM14847 / LMG 12228 / 1C / PRS 101 / PAO1)). Briefly: Binding affinity to Pseudomonas aeruginosa tRNA (guanine(37)-N1)-methyltransferase (Leu5 to Asp25 residues) expressed in Escherichia coli BL21 (DE3) Rosetta T1R cells assessed as thermal stabilization of protein by measuring change in melting temperature at 2 mM by SYPRO orange based thermal shift assay. The method, boiled down: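 Thermal shift: 4 μM TrmD with 5× SYPRO Orange and ligand in 50 mM Tris-HCl pH 8, 150 mM NaCl, 1 mM MgCl2, 1 mM DTT, 0.05% Tween-20. Buffer-only control. Heated from 25 to 95 °C in a real-time PCR instrument, and Tm taken as the unfolding midpoint. Ligand levels: SAH 2 mM, inhibitors 0.1 mM.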

For the compound `Nc1ncnc2c1ncn2[C@@H]1O[C@H](CSCC[C@H](N)C(=O)O)[C@@H](O)[C@H]1O` [S-ADENOSYLHOMOCYSTEINE], the results for the dissociation constant (Kd) in assay [1], in [2] and in assay [3] were 5.9 µM, 10.1 µM and 3.3 µM, respectively. In addition, the Ka in [4] worked out at 55500 M⁻¹ s⁻¹; in assay [5] it was 7700 M⁻¹ s⁻¹; in assay [6], 279000 M⁻¹ s⁻¹. In addition, the Kdiss was 0.326 s⁻¹ in assay [7], 0.0775 s⁻¹ in [8] and 0.92 s⁻¹ in assay [9]. In assay [10], the shift in melting temperature (ΔTm) lay within 4 to 29 °C.
